Tests used:
[1] = Neurotoxicity in mice was assessed by rotarod test; format: toxicity; conditions: mouse, in vivo
[2] = Protective index, measure of ratio of TD50 and ED50 of PTZ; format: functional
Summary of the method: (§1)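 Protective index calculated as TD50 (rotorod) divided by ED50 in the PTZ or MES mouse seizure test.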

[3] = biological target: T1, GABA-A receptor; anion channel (Rattus norvegicus) (UniProt O09028+P15431+P18506+P18508+P19969+P20236+P23574+P23576+P28471+P28473+P30191+P62813+P63079+P63138+Q91ZM7+Q9ES14); experiment: Induced percentage potentiation of 3 uM GABA-mediated current at rat brain Gamma-aminobutyric acid A receptor (8 cells); format: functional
[4] = biological target: T1, GABA-A receptor; anion channel (Rattus norvegicus); experiment: Induced percentage potentiation of 3 uM GABA-mediated current at rat brain Gamma-aminobutyric acid A receptor (8 cells) at 1 mM in the presence of 3 mM alpha-IMGBL (picrotoxin antagonist); format: functional
[5] = biological target: GABA-A receptor; anion channel; experiment: Binding affinity for Gamma-aminobutyric acid A receptor from rat brain in the presence of radioligand [35S]- TBPS
Summary of the method: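 [35S]TBPS displacement in rat brain membranes (picrotoxin site of GABA-A receptors). Compounds dissolved in DMSO, final DMSO ≤2.5%. IC50 from at least three experiments in triplicate, mean ± SEM.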

Mus musculus [6] = organism: Mus musculus; experiment: Anticonvulsant activity in mice against maximal electroshock (MES) induced tonic hindlimb seizures; format: functional
Summary of the method: (§2)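 At least four groups of six mice each. Where these could not be calculated, the […] and lowest all-protected doses are given instead.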

Mus musculus [7] = organism: Mus musculus; experiment: Anticonvulsant activity in mice against pentylenetetrazole (PTZ) induced clonic seizures; format: functional; summary of the method: as §2
[8] = Protective index, measure of ratio of TD50 and ED50; format: functional; summary of the method: as §1
[9] = Protective index, measure of ratio of TD50 and ED50 of MES; format: functional; summary of the method: as §1
[10] = biological target: T1, GABA-A receptor; anion channel (Rattus norvegicus); experiment: Antagonism (300 uM) induced potentiation of 3 uM Gamma-aminobutyric acid A receptor mediated current by picrotoxin antagonist (alpha-IMGBL) at a dose 3 mM on 5 rat brain cells; format: functional, tissue-based; design: scale not given: the % may be the effect or the level left

Structure (SMILES)	TD50 [1]	IC50 [5]	other results
O=C1CCCN1 [2-PYRROLIDONE]	> 900 mg/kg		
CCC1(CC)CCNC1=O	260 mg/kg	5.81 mM	PI [2]: 5.65; Activity [3]: 137%; Activity [4]: 108%
O=C1NCCC12CCCC2	307 mg/kg	12.1 mM	
CCC1CCNC1=O (stereo unspecified)		48.1 mM	
CC(C)(C)C1(C)CCNC1=O (stereo unspecified)	> 300 mg/kg	3.26 mM	
CC1(C)CCNC1=O	> 600 mg/kg	32.4 mM	ED50 (Mus musculus [6]): > 600 mg/kg
CCC1(C)CC(=O)NC1=O (stereo unspecified) [ETHOSUXIMIDE]			ED50 (Mus musculus [7]): 161 mg/kg; PI [8]: 2.35
CC1CCNC1=O (stereo unspecified)	> 900 mg/kg		
CCC1(C(C)C)CCNC1=O (stereo unspecified)	207 mg/kg	2.62 mM	
CCC1(c2ccccc2)C(=O)NC(=O)NC1=O [PHENOBARBITAL]			ED50 (Mus musculus [7]): 22 mg/kg; PI [8]: 4
CC1(Cc2ccccc2)CCNC1=O (stereo unspecified)		0.85 mM	
CCCC(CCC)C(=O)O [VALPROIC ACID]			ED50 (Mus musculus [7]): 133 mg/kg; PI [8]: 2.12
O=C1NCCC1Cc1ccccc1 (stereo unspecified)	144 mg/kg	2.44 mM	PI [9]: 3.51
CC(C)C1(C)CCNC1=O (stereo unspecified)		6.86 mM	
CCC1(C)CCNC1=O (stereo unspecified)		12.1 mM	
CCC1(Cc2ccccc2)CCNC1=O (stereo unspecified)			Activity [10]: 98%
O=C1CCCS1 [THIOBUTYROLACTONE]		0.33 mM	

From ChEMBL document CHEMBL1129584, “3,3-Dialkyl- and 3-alkyl-3-benzyl-substituted 2-pyrrolidinones: a new class of anticonvulsant agents” (J Med Chem, 1996)
